# Bioassay records: PubChem, several laboratories
# Yeast life ext: compounds extending yeast replicative lifespan, primary screen, S. cerevisiae, OD615; S. cerevisiae growth with nicotinamide; deaD strain in restrictive glucose medium; inhibition of the nicotinamide effect, % at 10 µM; 130,000 compounds, 0.68% hits;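 active = inhibition above a set limit, placed 3 SD over the median of all compounds, cut at about 26% in these data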;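 also: 0% = nicotinamide-treated wells and 100% = cells grown without nicotinamide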
#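 assay system = DeaD-strain S. cerevisiae | measured by = absorbance at 615 nm | probe or stimulus = nicotinamide 1.5 mM | buffer or medium = CSMM-D glucose medium, restrictive | times = 48 h at 30 °C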
# Phagocyt inh: inhibitors of macrophage phagocytosis, primary screen, imaging, J774A.1 cells, IgG beads. 110,000 compounds, 0.07% hits. inhibition, % at 5 µM. J774A.1 macrophage IgG-bead phagocytosis;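 active = inhibition above the mean of the plate negative controls plus 5 SD, cut at about 13% in these data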;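 also: phagocytic index as fraction of beads internalized from green versus red external bead signal; plate controls were DMSO negative control for no effect and cytochalasin-D positive control for full effect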
# BB579 growth dn: growth inhibitors of yeast BB579 in restrictive medium, primary screen, yeast lifespan-shortening project, S. cerevisiae | OD615, 48 h | inhibition, % at 10 µM | 140,000 compounds, 0.51% hits;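 active = inhibition above a set limit, 3 SD over the mean compound inhibition, cut at about 44% in these data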
#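 System: DeaD yeast strain BB579; buffer or medium: CSMM-D dextrose restrictive medium; technique: OD at 615 nm; schedule: 4 h cell preincubation, 48 h compound exposure, 30 °C humidified; doses: single 10 µM dose; controls: amphotericin B 10 µg/mL, positive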
# RAM network inh: inhibitors of the yeast RAM network, primary screen, dse1pr::URA3 reporter, 5-FOA selection; S. cerevisiae dse1pr::URA3 reporter, 5-FOA growth OD615, 2 d; analog-sensitive cbk1-as2 kinase mutant strain; inhibition, % at 50 µM; 190,000 compounds, 1.8% hits; AID 868, 2007;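 active = inhibition above a set limit, 3 SD over mean compound inhibition, cut at about 8.4% in these data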;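 also: 0% = DMSO-only wells with no growth and 100% = 10 µM 1-NA-PP1 full growth; inhibition rescues growth on 5-FOA so higher OD means more RAM inhibition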
# RAM 5-FOA: 5-FOA growth of efflux-deficient control yeast, dose response, counter-screen for RAM network inhibitor project, S. cerevisiae, OD615; shares compounds with RAM network inh; S. cerevisiae efflux-deficient reporter strain, 5-FOA growth OD615, 2 days; max inhibition, %; 1,200 tested, under 10 active; call rule not given here;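 also: plate controls were vehicle for no effect and reference inhibitor for full effect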
# Active calls of the source: *; . = no result shown. The list is not random: actives were taken first. Their share in the collection is about 2.7%.
SMILES,Yeast life ext,Phagocyt inh,BB579 growth dn,RAM network inh,RAM 5-FOA
COC(=O)[C@@H]1CC[C@H](C)[C@@H](c2ccc(C)cc2)N1C(=O)c1ccc(/C=N/OC[C@@H](O)COCc2ccco2)cc1,5,.,-26,15*,2
CC(C)(C)NC(=O)c1ccc(NC(=O)CSc2ccccc2)cc1,.,.,.,22*,2
Cc1cccc(C(=O)Nc2cccc(OC(=O)c3cccc(C)c3)c2)c1,-12,.,-22,14*,5
COc1ccc(NC(=O)Cn2cnc3sc(C)c(S(=O)(=O)N4CCOCC4)c3c2=O)c(OC)c1,.,.,.,3,.
O=c1cc(O)c2c(=O)n(-c3ccccc3)c3ccccc3c2o1,24,-1,-3,4,.
COc1ccc(NC(=S)NC(=O)c2ccccc2Cl)cc1,.,.,.,0,.
CCOC(=O)c1ccc(NC(=O)c2cn(-c3ccccc3)nc2-c2ccncc2)cc1,-17,0,-18,2,.
Cc1ccc(C(=O)/C=C/c2ccc(-c3ccccc3[N+](=O)[O-])o2)cc1,-1,-1,-13,15*,3
Cc1ccc2nc(-c3ccc(NS(=O)(=O)c4ccccc4)cc3)sc2c1,0,-2,-31,3,.
CCOc1ccc(CN(C)CC(=O)Nc2ccc([N+](=O)[O-])cc2Cl)cc1,-2,-7,-14,0,.
C=C(CC1([C@@H](NP(=O)(c2ccccc2)c2ccccc2)[C@H]2C[C@@H]2CCCC)CC1)c1ccccc1,4,.,-21,21*,7
CNc1cc(N2CCN(S(=O)(=O)N(C)C)CC2)ccc1[N+](=O)[O-],.,.,.,0,.
CC1=NN(C(=O)c2ccc(Cn3cc([N+](=O)[O-])cn3)cc2)C(O)(C(F)(F)F)C1 (configuration not stated),4,-5,-4,1,.
CC(=O)Nc1nc2ccccc2n1CCN1CCOCC1,.,.,-3,1,.
CC(C)OC(=O)CSc1nc(Cc2cccs2)nc2ccccc12,.,.,.,6,.
O=C(OC(C(=O)Nc1cccc(C(F)(F)F)c1)c1ccccc1)C1CCCCC1 (configuration not stated),0,-6,-31,14*,2
COc1ccc(/C=C2\SC(=S)N(C(Cc3ccccc3)C(=O)O)C2=O)cc1 (configuration not stated),.,.,.,34*,4
CCCCOc1ccc(C(=O)N/C(=C\c2ccc(OC)cc2)C(=O)OCc2ccco2)cc1,1,-4,-61,12*,7
CCOC(=O)c1ccc(NC(=O)COC(=O)c2cccc(Oc3ccccc3)c2)cc1,8,-3,-50,12*,3
CC1=C(C(=O)OCc2ccccc2)C(c2ccc([N+](=O)[O-])cc2)NC(=O)N1CCCCCC(=O)O (configuration not stated),10,.,-33,14*,5
O=C(/C=C/c1ccccc1)N1CCN(c2cccc(Cl)n2)CC1,-6,.,-36,12*,4
FC(F)Sc1ccc(NC(=S)NCc2ccccc2)cc1,.,.,.,1,.
COc1ccc(C(=O)/C=C/c2ccc(O)cc2)c(O)c1CC=C(C)C,-7,.,-27,24*,2
COc1ccc(CCNC(=O)/C(C#N)=C/c2cccc(OCc3ccccc3)c2)cc1OC,2,-3,-11,14*,2
O=C(O)CSc1nc(-c2ccc(Cl)cc2)nc2c1oc1ccccc12,-7,-1,71*,15*,3
SMILES,Yeast life ext,Phagocyt inh,BB579 growth dn,RAM network inh,RAM 5-FOA
COc1cc(C(=O)Nc2nc(-c3ccc(Cl)cc3)c(C)s2)ccc1OCC(=O)Nc1ccc(F)cc1,-2,-7,-24,2,.
Cc1ccc(-c2noc(CCC(=O)N3CCN(c4cccc(C(F)(F)F)c4)CC3)n2)cc1,-7,.,-48,12*,1
CCn1c(=O)ccc2cc([N+](=O)[O-])ccc21,.,.,.,0,.
O=c1ccc(/C=C/c2ccccc2)nn1Cc1ccc(Cl)cc1Cl,2,0,-107,13*,2
N#Cc1ccsc1NC(=O)COC(=O)CCCSc1nc2ccccc2s1,-13,0,-53,15*,3
CC(=O)n1nc(-c2ccc(Cl)cc2)nc1NCc1ccco1,-9,0,7,2,.
COc1cc2c(cc1OC)C(C(=O)O)C(c1ccc(C)o1)N(C)C2=O (configuration not stated),-22,-4,-16,1,.
O=C(Nc1ccccc1F)Nc1ccc([N+](=O)[O-])cc1Cl,.,.,.,2,.
COC(=O)NC1CCC(NC(=O)OC)CC1 (configuration not stated),-1,-4,-5,1,.
CCN1/C(=C/C=C/C=C/c2sc3ccccc3[n+]2CC)Sc2ccccc21,14,.,84*,22*,9
Cc1cccc(OCCC(=O)Nc2ccc(S(=O)(=O)N3CCCC3)cc2)c1,-7,.,-23,4,.
O=S(=O)(c1ccc(F)c(F)c1F)N1CCN(C(=S)Nc2ccccc2)CC1,.,.,.,4,.
O=C(COC(=O)CNS(=O)(=O)/C=C/c1ccccc1)Nc1cccc2ccccc12,.,.,.,1,.
OC(COCC(F)(F)C(F)(F)C(F)(F)C(F)F)Cn1c2ccc(Cl)cc2c2cc(Cl)ccc21 (configuration not stated),-1,-4,-33,18*,2
CCCCCCCCC(=O)NNC(=O)c1c(O)c2ccccc2n(CC)c1=O,.,.,.,13*,1
COc1cccc(-c2cc(C(F)(F)F)nc(N3CCN(c4ccccc4)CC3)n2)c1,0,-1,-34,16*,3
O=[N+]([O-])c1cc(Cl)cc(/C=N/Nc2nc3ccccc3s2)c1O,.,.,.,2,.
NS(=O)(=O)c1cccc(NC(=O)COC(=O)Cc2ccc(S(=O)(=O)N3CCCCC3)s2)c1,.,.,.,8,.
CCn1c2ccc(Cl)cc2c2nc3ccccc3nc21,-22,4,1,6,.
Cc1[nH]n(-c2ccccc2)c(=O)c1N=Nc1ccccc1,.,.,.,13*,2
COc1ccc(-n2nnc3c(SCC(=O)OCc4ccccc4)ncnc32)cc1,-3,2,-31,14*,3
COC(=O)C/C=C/[C@@H](C)[C@@H](/C=N/OC[C@H]1O[C@H](c2ccccc2)C=C[C@@H]1Oc1ccc(OC)cc1)NS(=O)(=O)c1ccc(C)cc1,10,.,-30,16*,3
CC(NC(=O)COc1ccc(-c2nnco2)cc1)c1ccc(Cl)cc1Cl (configuration not stated),-5,-2,-28,4,.
O=C(COC(=O)CCCN1C(=O)c2cccc3cccc(c23)C1=O)Nc1cccc(C(F)(F)F)c1,3,8,-49,12*,3
NNC(=O)CCc1nc2ccccc2[nH]1,.,.,.,1,.
O=C(CSCc1nc2c(nnn2Cc2ccc(F)cc2)c(=O)[nH]1)Nc1cccc(C(F)(F)F)c1,.,.,.,16*,1
